{"source": "ChEMBL document CHEMBL3739303", "about": "“Targeting the Src Homology 2 (SH2) Domain of Signal Transducer and Activator of Transcription 6 (STAT6) with Cell-Permeable, Phosphatase-Stable Phosphopeptide Mimics Potently Inhibits Tyr641 Phosphorylation and Transcriptional Activity” (J Med Chem, 2015)", "note": "Peptide text beside a SMILES is read from it.", "data": [{"target": "T1, Signal transducer and activator of transcription 6 (Homo sapiens, UniProt P42226)", "T1 sequence (P42226 whole entry)": "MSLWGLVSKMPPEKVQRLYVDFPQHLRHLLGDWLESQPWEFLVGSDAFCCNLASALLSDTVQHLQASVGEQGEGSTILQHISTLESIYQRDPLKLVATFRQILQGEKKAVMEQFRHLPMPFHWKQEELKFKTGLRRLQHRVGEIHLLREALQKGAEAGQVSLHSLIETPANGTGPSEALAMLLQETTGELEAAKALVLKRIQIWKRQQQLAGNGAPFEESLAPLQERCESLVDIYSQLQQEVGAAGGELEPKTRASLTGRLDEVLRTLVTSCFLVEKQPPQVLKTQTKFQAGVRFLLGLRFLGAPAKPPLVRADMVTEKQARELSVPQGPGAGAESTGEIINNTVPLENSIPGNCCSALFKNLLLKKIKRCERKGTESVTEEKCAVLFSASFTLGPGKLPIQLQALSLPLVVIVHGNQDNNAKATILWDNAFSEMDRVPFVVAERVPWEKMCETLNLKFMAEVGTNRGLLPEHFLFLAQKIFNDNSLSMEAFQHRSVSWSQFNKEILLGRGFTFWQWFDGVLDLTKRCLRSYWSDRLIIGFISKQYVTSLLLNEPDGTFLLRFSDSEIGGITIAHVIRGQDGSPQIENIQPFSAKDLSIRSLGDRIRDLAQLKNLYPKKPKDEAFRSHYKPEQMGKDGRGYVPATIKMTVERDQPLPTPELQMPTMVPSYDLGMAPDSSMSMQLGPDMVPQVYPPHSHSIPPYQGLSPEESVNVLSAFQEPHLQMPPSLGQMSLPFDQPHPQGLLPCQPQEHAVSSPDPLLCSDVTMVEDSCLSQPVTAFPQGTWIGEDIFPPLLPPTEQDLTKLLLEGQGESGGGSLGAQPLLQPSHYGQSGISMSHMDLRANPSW", "assay": "Inhibition of STAT6 (unknown origin) expressed in Escherichia coli using FAM-Ala-pTyr-Lys-ProPhe-Gln-Asp-Leu-Ile-NH2 as substrate by fluorescence polarization assay", "in_short": "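His6-tagged STAT6 construct (coiled-coil, DNA-binding, linker and SH2 domains), purified by nickel IMAC; competitive FP binding. STAT6 at 480 nM mixed with 20 nM FAM-labelled phosphopeptide probe, then equal volume of serially diluted peptides (from 200 μM) added. Buffer: 50 mM NaCl, 10 mM Hepes, 1 mM Na4EDTA, 2 mM DTT, 1% NP-40. mP plotted against log concentration; IC50 by nonlinear regression; triplicate, three probe preparations; mean ± SD.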", "units": {"IC50": "nM"}, "values": [{"smiles": "CN(C(=O)[C@@H]1CCCN1C(=O)[C@@H](NC(=O)/C=C/c1ccc(OP(=O)(O)O)cc1)C(C)(C)C)c1ccccc1", "IC50": 870}, {"smiles": "CC(=O)N[C@@H](Cc1ccc(OP(=O)(O)O)cc1)C(=O)N[C@@H](CCCCN)C(=O)N1CCC[C@H]1C(N)=O", "note": "(HELM PEPTIDE1{[ac].[O=C([C@H](Cc1ccc(OP(=O)(O)O)cc1)N[*:1])[*:2]].K.P.[am]}$$$$V2.0)", "IC50": 5200}, {"smiles": "C/C(=C\\C(=O)N[C@H](C(=O)N1CCC[C@H]1C(=O)N(C)c1ccccc1)C(C)(C)C)c1ccc(OP(=O)(O)O)cc1", "IC50": 120}, {"smiles": "NCCCC[C@H](NC(=O)/C=C/c1ccc(OP(=O)(O)O)cc1)C(=O)N1CCC[C@H]1C(=O)N[C@@H](Cc1ccccc1)C(N)=O", "IC50": 8600}, {"smiles": "C/C(=C\\C(=O)N[C@H](C(=O)N(C)CC(=O)N(C)c1ccccc1)C(C)(C)C)c1ccc(OP(=O)(O)O)cc1", "IC50": 270}, {"smiles": "C/C(=C\\C(=O)N[C@H](C(=O)N1CCCC1CCCCc1ccccc1)C(C)(C)C)c1ccc(OP(=O)(O)O)cc1", "note": "(some centres undefined)", "IC50": 1070}, {"smiles": "C/C(=C\\C(=O)N[C@H](C(=O)N1CCC[C@H]1C(=O)NCCc1ccccc1)C(C)(C)C)c1ccc(OP(=O)(O)O)cc1", "IC50": 250}, {"smiles": "C/C(=C\\C(=O)N[C@H](C(=O)N1CCCC1/C=C/c1ccccc1)C(C)(C)C)c1ccc(OP(=O)(O)O)cc1", "note": "(some centres undefined)", "IC50": 3430}, {"smiles": "C/C(=C\\C(=O)N[C@H](C(=O)N1CCC[C@H]1C(=O)NCc1ccccc1)C(C)(C)C)c1ccc(OP(=O)(O)O)cc1", "IC50": 340}, {"smiles": "C/C(=C\\C(=O)N[C@H](C(=O)N1CCC[C@H]1C(=O)N(c1ccccc1)c1ccc(I)cc1)C(C)(C)C)c1ccc(OP(=O)(O)O)cc1", "IC50": 28}, {"smiles": "CC(=O)N[C@@H](Cc1ccc(OP(=O)(O)O)cc1)C(=O)N[C@@H](CCCCN)C(=O)N1CCC[C@H]1C(=O)N[C@@H](Cc1ccccc1)C(=O)N[C@@H](CCC(N)=O)C(=O)N[C@@H](CC(=O)O)C(N)=O", "note": "(HELM PEPTIDE1{[ac].[O=C([C@H](Cc1ccc(OP(=O)(O)O)cc1)N[*:1])[*:2]].K.P.F.Q.D.[am]}$$$$V2.0)", "IC50": 4500}, {"smiles": "CC(=O)N[C@@H](Cc1ccc(OP(=O)(O)O)cc1)C(=O)N[C@@H](CCCCN)C(=O)N1CCC[C@H]1C(=O)N[C@@H](Cc1ccccc1)C(=O)N[C@@H](CCC(N)=O)C(=O)N[C@@H](CC(=O)O)C(=O)N[C@@H](CC(C)C)C(N)=O", "note": "(HELM PEPTIDE1{[ac].[O=C([C@H](Cc1ccc(OP(=O)(O)O)cc1)N[*:1])[*:2]].K.P.F.Q.D.L.[am]}$$$$V2.0)", "IC50": 2400}, {"smiles": "C/C(=C\\C(=O)N[C@H](C(=O)N1CCCC1/C=C/CCc1ccccc1)C(C)(C)C)c1ccc(OP(=O)(O)O)cc1", "note": "(some centres undefined)", "IC50": 540}, {"smiles": "CC[C@H](C)[C@H](NC(=O)[C@H](CC(C)C)NC(=O)[C@H](CC(=O)O)NC(=O)[C@H](CCC(N)=O)NC(=O)[C@H](Cc1ccccc1)NC(=O)[C@@H]1CCCN1C(=O)[C@H](CCCCN)NC(=O)[C@H](Cc1ccc(OP(=O)(O)O)cc1)NC(C)=O)C(N)=O", "note": "(HELM PEPTIDE1{[ac].[O=C([C@H](Cc1ccc(OP(=O)(O)O)cc1)N[*:1])[*:2]].K.P.F.Q.D.L.I.[am]}$$$$V2.0)", "IC50": 1800}, {"smiles": "CC(C)(C)[C@H](NC(=O)/C=C/c1ccc(OP(=O)(O)O)cc1)C(=O)N1CCC[C@H]1C(=O)Nc1ccccc1", "IC50": 1250}, {"smiles": "C/C(=C\\C(=O)N[C@H](C(=O)N1CCC[C@H]1C(=O)N(C)C)C(C)(C)C)c1ccc(OP(=O)(O)O)cc1", "IC50": 740}, {"smiles": "C/C(=C\\C(=O)N[C@H](C(=O)N(C)[C@@H](C)C(=O)N(C)c1ccccc1)C(C)(C)C)c1ccc(OP(=O)(O)O)cc1", "IC50": 480}, {"smiles": "CC(C)(C)[C@H](NC(=O)/C=C/c1ccc(OP(=O)(O)O)cc1)C(=O)N1CCC[C@H]1C(=O)N(c1ccccc1)c1ccc(I)cc1", "IC50": 44}, {"smiles": "CC(=O)N[C@@H](Cc1ccc(OP(=O)(O)O)cc1)C(=O)N[C@@H](CCCCN)C(=O)N1CCC[C@H]1C(=O)N[C@@H](Cc1ccccc1)C(=O)N[C@@H](CCC(N)=O)C(N)=O", "note": "(HELM PEPTIDE1{[ac].[O=C([C@H](Cc1ccc(OP(=O)(O)O)cc1)N[*:1])[*:2]].K.P.F.Q.[am]}$$$$V2.0)", "IC50": 4200}]}]}
